Measured values from ChEMBL document CHEMBL3822407, “Design, synthesis and antiproliferative activity of novel 5-nitropyrimidine-2,4-diamine derivatives bearing alkyl acetate moiety” (Eur J Med Chem, 2016).
≈ marks a conversion by molar mass, not a printed value.

Columns and labels:
MDA-MB-231 = assay: Antiproliferative activity against human MDA-MB-231 cells after 48 hrs by MTT assay; format: functional, cell-based; settings: MDA-MB-231, 48 h
Procedure, shortened: (§1)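 Cells kept in DMEM with 10% FBS and plated at 5 × 10³ per well, then allowed 24 h to attach at 37 °C. Compounds were dissolved as 20 mM DMSO stocks, diluted in medium to a range of concentrations, and applied for 48 h at 37 °C under 5% CO2, with 0.1% DMSO as control. MTT was added for 4 h, formazan dissolved in DMSO, and A570 read. IC50 is the mean of three independent experiments run in quadruplicate.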

A549 = assay: Antiproliferative activity against human A549 cells after 48 hrs by MTT assay; format: functional, cell-based; settings: A549, 48 h; procedure, shortened: as §1
HepG2 [1] = assay: Antiproliferative activity against human HepG2 cells after 48 hrs by MTT assay; format: functional, cell-based; settings: HepG2, 48 h; procedure, shortened: as §1
MCF7 = assay: Antiproliferative activity against human MCF7 cells after 48 hrs by MTT assay; format: functional, cell-based; settings: MCF7, 48 h; procedure, shortened: as §1
HepG2 [2] = assay: Potency index, ratio of fluorouracil IC50 to compound IC50 for human HepG2 cells; format: functional
[3] = Solubility in water at pH 6.4; format: physicochemical
[4] = Solubility in water at pH 1; format: physicochemical
HepG2 [5] = assay: Cell cycle arrest in human HepG2 cells assessed as accumulation at subG1 phase at 1 uM after 48 hrs by propidium iodide staining based flow cytometry (reference value: 2.09%); format: functional
Procedure, shortened: (§2)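 HepG2 cells grown to about 70% confluence and exposed to […] of compound for 48 h. Cells were then trypsinized, washed in PBS and fixed overnight in ice-cold 70% ethanol. They were treated with RNase (50, final) at 37 °C for 30 min, stained with propidium iodide (50, final), and phase distribution was measured by flow cytometry.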

HepG2 [6] = assay: Cell cycle arrest in human HepG2 cells assessed as accumulation at subG1 phase at 5 uM after 48 hrs by propidium iodide staining based flow cytometry (reference value: 2.09%); format: functional; procedure, shortened: as §2
HepG2 [7] = assay: Cell cycle arrest in human HepG2 cells assessed as accumulation at subG1 phase at 10 uM after 48 hrs by propidium iodide staining based flow cytometry (reference value: 2.09%); format: functional; procedure, shortened: as §2
HepG2 [8] = assay: Cell cycle arrest in human HepG2 cells assessed as accumulation at subG1 phase at 20 uM after 48 hrs by propidium iodide staining based flow cytometry (reference value: 2.09%); format: functional; procedure, shortened: as §2
HepG2 [9] = assay: Cell cycle arrest in human HepG2 cells assessed as accumulation at G0/G1 phase at 1 uM after 48 hrs by propidium iodide staining based flow cytometry (reference value: 44.28%); format: functional; procedure, shortened: as §2
HepG2 [10] = assay: Cell cycle arrest in human HepG2 cells assessed as accumulation at G0/G1 phase at 5 uM after 48 hrs by propidium iodide staining based flow cytometry (reference value: 44.28%); format: functional; procedure, shortened: as §2
HepG2 [11] = assay: Cell cycle arrest in human HepG2 cells assessed as accumulation at G0/G1 phase at 10 uM after 48 hrs by propidium iodide staining based flow cytometry (reference value: 44.28%); format: functional; procedure, shortened: as §2
HepG2 [12] = assay: Cell cycle arrest in human HepG2 cells assessed as accumulation at G0/G1 phase at 20 uM after 48 hrs by propidium iodide staining based flow cytometry (reference value: 44.28%); format: functional; procedure, shortened: as §2
HepG2 [13] = assay: Cell cycle arrest in human HepG2 cells assessed as accumulation at S phase at 1 uM after 48 hrs by propidium iodide staining based flow cytometry (reference value: 28.95%); format: functional; procedure, shortened: as §2
HepG2 [14] = assay: Cell cycle arrest in human HepG2 cells assessed as accumulation at S phase at 5 uM after 48 hrs by propidium iodide staining based flow cytometry (reference value: 28.95%); format: functional; procedure, shortened: as §2
HepG2 [15] = assay: Cell cycle arrest in human HepG2 cells assessed as accumulation at S phase at 10 uM after 48 hrs by propidium iodide staining based flow cytometry (reference value: 28.95%); format: functional; procedure, shortened: as §2
HepG2 [16] = assay: Cell cycle arrest in human HepG2 cells assessed as accumulation at S phase at 20 uM after 48 hrs by propidium iodide staining based flow cytometry (reference value: 28.95%); format: functional; procedure, shortened: as §2
HepG2 [17] = assay: Cell cycle arrest in human HepG2 cells assessed as accumulation at G2/M phase at 1 uM after 48 hrs by propidium iodide staining based flow cytometry (reference value: 21.54%); format: functional; procedure, shortened: as §2
HepG2 [18] = assay: Cell cycle arrest in human HepG2 cells assessed as accumulation at G2/M phase at 5 uM after 48 hrs by propidium iodide staining based flow cytometry (reference value: 21.54%); format: functional; procedure, shortened: as §2
HepG2 [19] = assay: Cell cycle arrest in human HepG2 cells assessed as accumulation at G2/M phase at 10 uM after 48 hrs by propidium iodide staining based flow cytometry (reference value: 21.54%); format: functional; procedure, shortened: as §2
HepG2 [20] = assay: Cell cycle arrest in human HepG2 cells assessed as accumulation at G2/M phase at 20 uM after 48 hrs by propidium iodide staining based flow cytometry (reference value: 21.54%); format: functional; procedure, shortened: as §2
HepG2 [21] = assay: Cell cycle arrest in human HepG2 cells assessed as accumulation at G2/M phase after 48 hrs by propidium iodide staining based flow cytometry; format: functional; procedure, shortened: as §2

Structure (SMILES): CCOC(=O)CNc1ncc([N+](=O)[O-])c(N(CC(=O)OCC)Cc2ccccc2)n1
- IC50 (MDA-MB-231): 92.5 µM
- IC50 (A549): > 100 µM
- IC50 (HepG2 [1]): 44.5 µM
- IC50 (MCF7): > 100 µM

Structure (SMILES): CCOC(=O)CNc1nc(Nc2ccc(Cl)cc2)ncc1[N+](=O)[O-]
- IC50 (MDA-MB-231): 55.5 µM
- IC50 (A549): > 100 µM
- IC50 (HepG2 [1]): > 100 µM
- IC50 (MCF7): > 100 µM

Structure (SMILES): CCOC(=O)CN(Cc1ccccc1)c1nc(NC2CCN(S(C)(=O)=O)CC2)ncc1[N+](=O)[O-]
- IC50 (MDA-MB-231): 75.8 µM
- IC50 (A549): > 100 µM
- IC50 (HepG2 [1]): 57.1 µM
- IC50 (MCF7): > 100 µM

Structure (SMILES): CCOC(=O)CN(Cc1ccccc1)c1nc(Nc2ccc(Cl)cc2)ncc1[N+](=O)[O-]
- IC50 (MDA-MB-231): 34.4 µM
- IC50 (A549): > 100 µM
- IC50 (HepG2 [1]): 30.9 µM
- IC50 (MCF7): > 100 µM

Structure (SMILES): COC(=O)CN(C)c1nc(NCCc2ccccc2)ncc1[N+](=O)[O-]
- IC50 (MDA-MB-231): 44.8 µM
- IC50 (A549): 37 µM
- IC50 (HepG2 [1]): 86.7 µM
- IC50 (MCF7): 32.5 µM

Structure (SMILES): COC(=O)CN(C)c1nc(Nc2ccc(Cl)cc2)ncc1[N+](=O)[O-]
- IC50 (MDA-MB-231): 21.2 µM
- IC50 (A549): 23.5 µM
- IC50 (HepG2 [1]): 49.8 µM
- IC50 (MCF7): 60.7 µM

Structure (SMILES): CCOC(=O)CNc1nc(Nc2ccccc2)ncc1[N+](=O)[O-]
- IC50 (MDA-MB-231): 54.3 µM
- IC50 (A549): > 100 µM
- IC50 (HepG2 [1]): > 100 µM
- IC50 (MCF7): > 100 µM

Structure (SMILES): CCOC(=O)CNc1nc(Nc2ccc(OC)cc2)ncc1[N+](=O)[O-]
- IC50 (MDA-MB-231): 32.6 µM
- IC50 (A549): > 100 µM
- IC50 (HepG2 [1]): > 100 µM
- IC50 (MCF7): > 100 µM

Structure (SMILES): COC(=O)CN(C)c1nc(Nc2cccc(OC)c2)ncc1[N+](=O)[O-]
- IC50 (MDA-MB-231): 58 µM
- IC50 (A549): 31.9 µM
- IC50 (HepG2 [1]): 73.4 µM
- IC50 (MCF7): 93.7 µM

Structure (SMILES): CCOC(=O)CN(Cc1ccccc1)c1nc(Nc2cc(OC)c(OC)c(OC)c2)ncc1[N+](=O)[O-]
- IC50 (MDA-MB-231): 40.4 µM
- IC50 (A549): > 100 µM
- IC50 (HepG2 [1]): 37.8 µM
- IC50 (MCF7): > 100 µM

Structure (SMILES): CCOC(=O)CNc1nc(Nc2cccc(OC)c2)ncc1[N+](=O)[O-]
- IC50 (MDA-MB-231): 31.3 µM
- IC50 (A549): 36.1 µM
- IC50 (HepG2 [1]): > 100 µM
- IC50 (MCF7): 35.8 µM

Structure (SMILES): CCOC(=O)CN(Cc1ccccc1)c1nc(Nc2ccccc2)ncc1[N+](=O)[O-]
- IC50 (MDA-MB-231): > 100 µM
- IC50 (A549): > 100 µM
- IC50 (HepG2 [1]): 44.4 µM
- IC50 (MCF7): > 100 µM

Structure (SMILES): CCOC(=O)CN(Cc1ccccc1)c1nc(NCc2ccccc2)ncc1[N+](=O)[O-]
- IC50 (MDA-MB-231): 82.4 µM
- IC50 (A549): > 100 µM
- IC50 (HepG2 [1]): 20.9 µM
- IC50 (MCF7): > 100 µM

Structure (SMILES): COC(=O)CN(C)c1nc(Nc2ccccc2)ncc1[N+](=O)[O-]
- IC50 (MDA-MB-231): > 100 µM
- IC50 (A549): > 100 µM
- IC50 (HepG2 [1]): > 100 µM
- IC50 (MCF7): > 100 µM

Structure (SMILES): CCOC(=O)CN(Cc1ccccc1)c1nc(NCCc2ccccc2)ncc1[N+](=O)[O-]
- IC50 (MDA-MB-231): 22.3 µM
- IC50 (A549): 87.3 µM
- IC50 (HepG2 [1]): 10.4 µM
- IC50 (MCF7): 21 µM
- Ratio IC50 (HepG2 [2]): 3
- solubility [3]: 3 µg/mL (≈ 6.89 µM)
- solubility [4]: 80.5 µg/mL (≈ 185 µM)
- Activity (HepG2 [5]): 5.08%
- Activity (HepG2 [6]): 3.85%
- Activity (HepG2 [7]): 4.8%
- Activity (HepG2 [8]): 4.91%
- Activity (HepG2 [9]): 34.03%
- Activity (HepG2 [10]): 31.26%
- Activity (HepG2 [11]): 30.91%
- Activity (HepG2 [12]): 29.86%
- Activity (HepG2 [13]): 28.08%
- Activity (HepG2 [14]): 28.28%
- Activity (HepG2 [15]): 27.02%
- Activity (HepG2 [16]): 25.75%
- Activity (HepG2 [17]): 25.46%
- Activity (HepG2 [18]): 30.83%
- Activity (HepG2 [19]): 31.94%
- Activity (HepG2 [20]): 36.85%
- Activity (HepG2 [21]): Dose-dependent effect

Structure (SMILES): COC(=O)CN(C)c1nc(Nc2cc(OC)c(OC)c(OC)c2)ncc1[N+](=O)[O-]
- IC50 (MDA-MB-231): 25.9 µM
- IC50 (A549): > 100 µM
- IC50 (HepG2 [1]): 26.2 µM
- IC50 (MCF7): 42 µM

Structure (SMILES): CCOC(=O)CNc1nc(NCc2ccccc2)ncc1[N+](=O)[O-]
- IC50 (MDA-MB-231): 22.3 µM
- IC50 (A549): 74.4 µM
- IC50 (HepG2 [1]): > 100 µM
- IC50 (MCF7): 52.4 µM

Structure (SMILES): CCOC(=O)CNc1nc(NC2CCN(S(C)(=O)=O)CC2)ncc1[N+](=O)[O-]
- IC50 (MDA-MB-231): 80.7 µM
- IC50 (A549): > 100 µM
- IC50 (HepG2 [1]): > 100 µM
- IC50 (MCF7): > 100 µM

Structure (SMILES): O=c1[nH]cc(F)c(=O)[nH]1 [FLUOROURACIL]
- IC50 (MCF7): 30.4 µM

Structure (SMILES): COC(=O)CN(C)c1nc(NC2CCN(S(C)(=O)=O)CC2)ncc1[N+](=O)[O-]
- IC50 (MDA-MB-231): 59.6 µM
- IC50 (A549): > 100 µM
- IC50 (HepG2 [1]): > 100 µM
- IC50 (MCF7): > 100 µM

Structure (SMILES): CCOC(=O)CNc1nc(NCCc2ccccc2)ncc1[N+](=O)[O-]
- IC50 (MDA-MB-231): 21.9 µM
- IC50 (A549): 48.2 µM
- IC50 (HepG2 [1]): 71.1 µM
- IC50 (MCF7): > 100 µM

Structure (SMILES): CCOC(=O)CN(Cc1ccccc1)c1nc(NCc2cccc(OC)c2)ncc1[N+](=O)[O-]
- IC50 (MDA-MB-231): 80.7 µM
- IC50 (A549): > 100 µM
- IC50 (HepG2 [1]): 33.6 µM
- IC50 (MCF7): 57.4 µM

Structure (SMILES): COC(=O)CN(C)c1nc(NCc2ccccc2)ncc1[N+](=O)[O-]
- IC50 (MDA-MB-231): 61.1 µM
- IC50 (A549): 79.4 µM
- IC50 (HepG2 [1]): > 100 µM
- IC50 (MCF7): 85.9 µM

Structure (SMILES): CCOC(=O)CN(Cc1ccccc1)c1nc(Nc2cccc(OC)c2)ncc1[N+](=O)[O-]
- IC50 (MDA-MB-231): 47.2 µM
- IC50 (A549): > 100 µM
- IC50 (HepG2 [1]): 27.6 µM
- IC50 (MCF7): > 100 µM
